Assay outcomes from PubChem.
SIRT5 block: blocks human SIRT5 desuccinylation of peptide; hit rate 1.1% among 330,000; Purified SirT5, succinyl-peptide AMC, trypsin-coupled fluorescence; Q9NXA8; inhibition, % at 15 µM; in the data active = inhibition above about 15%
Target sequence (Q9NXA8 whole entry, looked up): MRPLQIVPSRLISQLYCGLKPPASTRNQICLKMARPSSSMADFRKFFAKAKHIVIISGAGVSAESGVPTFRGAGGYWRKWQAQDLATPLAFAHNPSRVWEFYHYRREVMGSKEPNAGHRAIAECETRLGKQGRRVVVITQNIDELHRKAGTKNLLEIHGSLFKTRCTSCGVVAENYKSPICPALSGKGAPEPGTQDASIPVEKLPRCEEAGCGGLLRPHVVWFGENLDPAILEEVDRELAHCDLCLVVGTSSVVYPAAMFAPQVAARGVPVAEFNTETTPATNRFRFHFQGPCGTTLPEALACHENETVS
ERAP1 inh: blocks human ERAP1 aminopeptidase activity; Q9NZ08; inhibition, % at 10.7 µM; hit rate 0.15% among 340,000; recombinant ERAP1, Leu-AMC fluorescence, 60 min;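 active = mean replicate inhibition of at least 30%, or all replicates individually reaching that 30% level; inactive = mean below 30% and not every replicate reaching it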
S100A4 MyoIIA: blocks human S100A4 binding to myosin IIA peptide; P26447; S100A4/TAMRA-MyoIIA peptide fluorescence polarization; inhibition, % at 10.7 µM; hit rate 0.14% among 360,000; AID 652163;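 active = mean inhibition of at least 70% across replicates, with every replicate also reaching that level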
Target sequence (P26447 whole entry, looked up): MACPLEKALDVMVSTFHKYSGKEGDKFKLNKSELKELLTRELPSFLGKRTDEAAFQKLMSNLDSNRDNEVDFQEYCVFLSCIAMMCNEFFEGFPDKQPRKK
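Material: S100A4 monomer protein | Medium: HEPES pH 7.2 with CaCl2, KCl, NaCl, DTT, Triton | Reagent: Labelled myosin peptide probe, 5 nM | Doses: One dose per compound | Times: 5 min incubation before reading | Benchmarks: Neutral control DMSO, positive control TFP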
CAL PDZ FP-1: inhibitors of human CAL PDZ peptide binding | Q9HD26 | purified CAL PDZ, TMR-peptide fluorescence polarization, 1 h | inhibition, % at 24.9 µM | hit rate 0.92% among 300,000 | AID 602252;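 active = mean inhibition of at least 30% with at least half of replicates also reaching 30%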
CAL PDZ FP-2: human CAL PDZ-peptide interaction inhibition; Q9HD26; purified CAL PDZ, TMR-peptide fluorescence polarization, 1 h; inhibition, % at 20 µM; hit rate 0.02% among 330,000; AID 504414;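 active = highest replicate inhibition of at least 40%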
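System: tagged CAL PDZ domain. Schedule: 1 h room-temperature incubation prior to read. Signal: fluorescence polarization (mP). Measure: percent inhibition from loss of millipolarization.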
DENV2 CPE rescue: DENV2-induced cell death inhibition | CPE inhibition, % at 9.99 µM | DENV2-infected cells, cytopathic effect rescue, plate reader | hit rate 1.7% among 350,000; in the data active = CPE inhibition above about 20%, passing the limit was not always enough; tested in BHK-21 cells
Numbers stand for hits; . = inactive; ? = inconclusive; / = no result shown; + = active, no number. Most compounds without a hit are left out; they make up all but 2.9% or so of the library.

SMILES	SIRT5 block	ERAP1 inh	S100A4 MyoIIA	CAL PDZ FP-1	CAL PDZ FP-2	DENV2 CPE rescue
CSc1cccc(CN2CCCC(CNC(=O)c3ccco3)C2)c1 (centres undefined)	.	.	.	146	.	.
N#C[C@@H]1[C@H](c2ccc(-c3ccccc3F)cc2)[C@H](CO)N1C(=O)C1CC1	.	.	.	/	/	87
Cc1ccc(N2CC(O)Cn3c2nc2c3c(=O)n(C)c(=O)n2C)cc1 (centres undefined)	.	.	.	.	.	.
O=C([C@@H]1[C@@H](CO)[C@@H]2Cn3c(cccc3=O)[C@H]1N2C(=O)CC1CC1)N1CCCCC1	.	.	.	/	/	148
C[C@@H]1CCCCO[C@@H](CN(C)C)[C@H](C)CN([C@@H](C)CO)C(=O)c2cc(NC(=O)CCC(F)(F)F)ccc2O1	17	.	.	/	/	?
C[C@@H]1CN([C@H](C)CO)C(=O)c2cc(NC(=O)c3ccncc3)ccc2O[C@H]1CN(C)C(=O)Nc1ccccc1	.	.	.	/	/	.
Cc1c(OCC(=O)NCCCN2CCCC2=O)ccc2c3c(c(=O)oc12)CCC3	.	.	+	.	.	.
CCC(C)[C@H]1CN=C(N)N1CCCc1cc(OC)c(OC)c(OC)c1 (some centres undefined)	23	.	.	.	.	.
COc1ccc(CN2CCCC(N3CCN(c4cccc(Cl)c4)CC3)C2)cc1OC (centres undefined)	.	.	.	.	.	?
O=C(Nc1nnc(Cc2ccccc2F)s1)Nc1ccccc1F	.	.	.	.	.	.
Cc1ccnc(NC(=O)c2cccs2)c1	/	/	/	.	.	/
C[C@H]1CCCCO[C@@H](CN(C)C(=O)NC2CCCCC2)[C@@H](C)CN([C@@H](C)CO)C(=O)c2cc(NC(=O)C3CCCCC3)ccc2O1	.	.	.	/	/	.
C[C@@H]1CN([C@H](C)CO)C(=O)Cc2cc(N(C)C)ccc2O[C@@H]1CN(C)C(=O)Nc1ccc2c(c1)OCO2	.	/	.	/	/	.
O=S(=O)(c1ccc(F)cc1)N1CC[C@@H]2[C@H](CO)Nc3ccc(-c4ccccc4F)cc3[C@@H]21	.	.	.	/	/	?
C[C@@H]1CN([C@@H](C)CO)C(=O)c2cccc(NS(=O)(=O)c3cccs3)c2O[C@@H]1CN(C)C(=O)Nc1cccc2ccccc12	.	.	.	/	/	43
Cn1cnc(S(=O)(=O)N2C[C@H](O)COC[C@H]3O[C@H](CC(=O)NCc4ccc(F)cc4)CC[C@@H]32)c1	.	.	.	/	/	.
C/C=C/c1cnc2c(c1)C(=O)N([C@@H](C)CO)C[C@H](C)[C@@H](CN(C)Cc1ccccc1)O2	.	.	.	/	/	.
CC(C)NC(=O)N(C)C[C@H]1OCCCC[C@H](C)Oc2ccc(NC(=O)Nc3cccc4ccccc34)cc2C(=O)N([C@@H](C)CO)C[C@H]1C	.	.	.	/	/	.
CCCc1c(C(=O)Nc2ccc(F)cc2F)cnn1-c1ccccc1	.	.	.	.	.	.
COc1ccc(Sc2cc(C(F)(F)F)nc(-c3ccccn3)n2)cc1	/	/	/	.	.	/
O=C(O)c1ccccc1C(=O)Nc1ccc(Br)c(C(F)(F)F)c1	.	.	.	.	.	.
Clc1ccc(C2=NCCN2)cc1	112	.	.	.	.	/
N#C[C@H]1[C@@H](c2ccccc2-c2ccc(F)cc2)[C@@H](CO)N1c1ncc(-c2ccccc2)s1	.	.	.	/	/	23
O=C(COc1ccccc1)NCC(c1ccco1)N1CCN(c2ccccc2F)CC1 (centres undefined)	.	.	.	.	.	.
COC(CNC(=O)c1ccc2c(=O)n(Cc3ccc4c(c3)OCO4)c(=S)[nH]c2c1)OC	16	.	.	.	.	.
CC1=Nc2cc(C(=O)O)ccc2Sc2ccc(Br)cc21	23	.	.	/	.	.
